# Results: ChEMBL document CHEMBL2440012, “Design, synthesis and anticonvulsant properties of new N-Mannich bases derived from 3-phenylpyrrolidine-2,5-diones” (Bioorg Med Chem, 2013)
# Activity calls are given as the source filed them. The rule behind the calls is not given here.
# Key:
# [1] = system: Rattus norvegicus; experiment: Neurotoxicity in po dosed albino Sprague-Dawley rat assessed as time to peak effect by rotorod test; type: toxicity, organism-based; settings: in vivo
# [2] = system: Rattus norvegicus; experiment: Anticonvulsant activity in albino Sprague-Dawley rat assessed as protection against maximal electroshock-induced seizures at 30 mg/kg, po measured after 0.5 hr; type: functional
# How it was run: (§1)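 Male Sprague-Dawley rats, four per group, dosed p.o. at 30 mg/kg in 0.5% methylcellulose/water suspension; MES test at 0.25, 0.5, 1, 2 and 4 h, motor impairment examined in parallel; number of rats out of four protected.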
# [3] = system: Mus musculus; experiment: Anticonvulsant activity in ip dosed albino CF1 mouse assessed as protection against maximal electroshock-induced seizures in half or more animals measured after 4 hrs; type: functional; settings: read-out: MED
# How it was run: (§2)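 Male CF-1 mice given ip suspension in 0.5% methylcellulose/water at 30, 100 and 300 mg/kg; MES, scPTZ (pentylenetetrazole 85 mg/kg sc, CD97 dose for clonic seizures ≥5 s) and rotarod (inability to hold balance 1 min in each of three trials) assessed at 0.5 and 4 h; value is minimum dose active in half or more animals.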
# [4] = system: Mus musculus; experiment: Anticonvulsant activity in albino CF1 mouse assessed as protection against subcutaneous pentylenetetrazole-induced convulsion at 300 mg/kg, ip measured after 0.5 hrs; type: functional, organism-based; design: dose 300 mg/kg; how it was run: as §2
# [5] = system: Mus musculus; experiment: Anticonvulsant activity in albino CF1 mouse assessed as protection against subcutaneous pentylenetetrazole-induced convulsion at 300 mg/kg, ip measured after 4 hrs; type: functional, organism-based; design: dose 300 mg/kg; how it was run: as §2
# [6] = system: Mus musculus; experiment: Neurotoxicity in ip dosed albino CF1 mouse assessed as minimum motor impairment in half or more animals measured after 0.5 hrs by rotorod test; type: toxicity, organism-based; settings: in vivo; how it was run: as §2
# [7] = system: Rattus norvegicus; experiment: Anticonvulsant activity in albino Sprague-Dawley rat assessed as protection against maximal electroshock-induced seizures at 30 mg/kg, po measured after 0.25 hr; type: functional; how it was run: as §1
# [8] = Neurotoxicity in po dosed albino Sprague-Dawley rat assessed as minimum motor impairment by rotorod test; type: toxicity, organism-based; settings: in vivo
# [9] = system: Rattus norvegicus; experiment: Anticonvulsant activity against […] subcutaneous pentylenetetrazole-induced convulsion in po dosed albino Sprague-Dawley rat assessed as time to peak effect; type: functional
# [10] = system: Rattus norvegicus; experiment: Anticonvulsant activity in albino Sprague-Dawley rat assessed as protection against maximal electroshock-induced seizures at 30 mg/kg, po measured after 2 hrs; type: functional; how it was run: as §1
# [11] = system: Mus musculus; experiment: Anticonvulsant activity in ip dosed albino CF1 mouse assessed as protection against maximal electroshock-induced seizures in half or more animals measured after 0.5 hr; type: functional; settings: read-out: MED; how it was run: as §2
# [12] = system: Rattus norvegicus; experiment: Protection index, ratio of TD50 for neurotoxicity in po dosed albino Sprague-Dawley rat by rotorod test to ED50 for anticonvulsant activity in po dosed albino Sprague-Dawley rat by MES test; type: functional
# [13] = system: Mus musculus; experiment: Neurotoxicity in ip dosed albino CF1 mouse assessed as minimum motor impairment in half or more animals measured after 4 hrs by rotorod test; type: toxicity, organism-based; settings: in vivo; how it was run: as §2
# [14] = system: Rattus norvegicus; experiment: Anticonvulsant activity against maximal electroshock-induced seizures in po dosed albino Sprague-Dawley rat assessed as time to peak effect; type: functional
# [15] = system: Rattus norvegicus; experiment: Anticonvulsant activity in po dosed albino Sprague-Dawley rat assessed as protection against subcutaneous pentylenetetrazole-induced convulsion; type: functional
# [16] = system: Rattus norvegicus; experiment: Anticonvulsant activity in albino Sprague-Dawley rat assessed as protection against maximal electroshock-induced seizures at 30 mg/kg, po measured after 1 hr; type: functional; how it was run: as §1
# [17] = system: Rattus norvegicus; experiment: Anticonvulsant activity in albino Sprague-Dawley rat assessed as protection against maximal electroshock-induced seizures at 30 mg/kg, po measured after 4 hrs; type: functional; how it was run: as §1
# [18] = system: Mus musculus; experiment: Anticonvulsant activity in albino CF1 mouse assessed as assessed as protection against 6 Hz psychomotor seizure at 100 mg/kg, ip after 0.5 hr by minimal clonic seizure test; type: functional; settings: route intraperitoneal
# How it was run: (§3)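 Male CF-1 mice, groups of four, dosed ip in 0.5% methylcellulose/water suspension, then challenged by 6-Hz corneal stimulation at 32 mA (0.2 ms pulses, 3 s, constant current) at 0.25, 0.5, 1, 2 or 4 h; count of mice out of four protected from stunned posture/clonic seizure.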
# [19] = system: Mus musculus; experiment: Neurotoxicity in albino CF1 mouse assessed as minimum motor impairment at 300 mg/kg, ip measured after 0.5 hr by rotorod test; type: toxicity, organism-based; design: dose 300 mg/kg, route intraperitoneal; settings: in vivo; how it was run: as §2
# [20] = system: Mus musculus; experiment: Anticonvulsant activity in albino CF1 mouse assessed as protection against maximal electroshock-induced seizures at 300 mg/kg, ip measured after 0.5 hr; type: functional, organism-based; design: dose 300 mg/kg; how it was run: as §2
# [21] = system: Mus musculus; experiment: Anticonvulsant activity in albino CF1 mouse assessed as assessed as protection against 6 Hz psychomotor seizure at 100 mg/kg, ip after 2 hrs by minimal clonic seizure test; type: functional; settings: route intraperitoneal; how it was run: as §3
# [22] = system: Mus musculus; experiment: Anticonvulsant activity against 6 Hz psychomotor seizure in ip dosed albino CF1 mouse by minimal clonic seizure test; type: functional
# [23] = system: Mus musculus; experiment: Anticonvulsant activity against 6 Hz psychomotor seizure in ip dosed albino CF1 mouse assessed as time to peak effect by minimal clonic seizure test; type: functional
# [24] = system: Mus musculus; experiment: Neurotoxicity in ip dosed albino CF1 mouse assessed as time to peak effect by rotorod test; type: toxicity, organism-based; settings: in vivo
# [25] = system: Mus musculus; experiment: Anticonvulsant activity in albino CF1 mouse assessed as assessed as protection against 6 Hz psychomotor seizure at 100 mg/kg, ip after 1 hr by minimal clonic seizure test; type: functional; settings: route intraperitoneal; how it was run: as §3
# [26] = system: Mus musculus; experiment: Anticonvulsant activity in albino CF1 mouse assessed as assessed as protection against 6 Hz psychomotor seizure at 100 mg/kg, ip after 4 hrs by minimal clonic seizure test; type: functional; settings: route intraperitoneal; how it was run: as §3
# [27] = system: Mus musculus; experiment: Neurotoxicity in albino CF1 mouse assessed as minimum motor impairment at 300 mg/kg, ip measured after 4 hrs by rotorod test; type: toxicity, organism-based; design: dose 300 mg/kg, route intraperitoneal; settings: in vivo; how it was run: as §2
# [28] = system: Mus musculus; experiment: Anticonvulsant activity in albino CF1 mouse assessed as protection against maximal electroshock-induced seizures at 300 mg/kg, ip measured after 4 hrs; type: functional, organism-based; design: dose 300 mg/kg; how it was run: as §2
# [29] = system: Mus musculus; experiment: Anticonvulsant activity in albino CF1 mouse assessed as assessed as protection against 6 Hz psychomotor seizure at 100 mg/kg, ip after 0.25 hr by minimal clonic seizure test; type: functional; settings: route intraperitoneal; how it was run: as §3
# [30] = system: Mus musculus; experiment: Anticonvulsant activity in albino CF1 mouse assessed as assessed as protection against 6 Hz psychomotor seizure at 75 mg/kg, ip after 0.5 hr by minimal clonic seizure test; type: functional; settings: route intraperitoneal; how it was run: as §3
# [31] = system: Rattus norvegicus; experiment: Protection index, ratio of TD50 for neurotoxicity in po dosed albino Sprague-Dawley rat by rotorod test to ED50 for anticonvulsant activity in po dosed albino Sprague-Dawley rat by scPTZ test; type: functional
# How it was run: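 Male Sprague-Dawley rats, compound suspended in 0.5% methylcellulose/water and given orally; tested at the time of peak effect. scPTZ: 70 mg/kg pentylenetetrazole sc; the end-point is clonic seizures lasting at least 5 s. Rotarod: motor impairment is failure to keep balance for 1 min in each of three trials. Groups of at least eight rats received several doses until at least three points fell within 10–90% effect. ED50, TD50 and 95% confidence intervals were derived by regression; PI = TD50/ED50.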
# [32] = system: Mus musculus; experiment: Toxicity in albino CF1 mouse assessed as myoclonic jerks at 300 mg/kg, ip measured after 0.5 hr by rotorod test; type: organism-based; design: dose 300 mg/kg, route intraperitoneal; settings: in vivo
# [33] = system: Mus musculus; experiment: Protection index, ratio of TD50 for neurotoxicity in ip dosed albino CF1 mouse by rotorod test to ED50 for anticonvulsant activity in ip dosed albino CF1 mouse by 6 Hz psychomotor seizure test; type: functional
# [34] = system: Mus musculus; experiment: Anticonvulsant activity in albino CF1 mouse assessed as assessed as protection against 6 Hz psychomotor seizure at 75 mg/kg, ip after 1 hr by minimal clonic seizure test; type: functional; settings: route intraperitoneal; how it was run: as §3
# [35] = Neurotoxicity in ip dosed albino CF1 mouse by rotorod test; type: toxicity, organism-based; settings: in vivo
# [36] = system: Mus musculus; experiment: Anticonvulsant activity in albino CF1 mouse assessed as assessed as protection against 6 Hz psychomotor seizure at 75 mg/kg, ip after 4 hrs by minimal clonic seizure test; type: functional; settings: route intraperitoneal; how it was run: as §3
# [37] = system: Rattus norvegicus; experiment: Anticonvulsant activity in po dosed albino Sprague-Dawley rat assessed as protection against maximal electroshock-induced seizures; type: functional
# [38] = system: Mus musculus; experiment: Anticonvulsant activity in albino CF1 mouse assessed as assessed as protection against 6 Hz psychomotor seizure at 75 mg/kg, ip after 2 hrs by minimal clonic seizure test; type: functional; settings: route intraperitoneal; how it was run: as §3
# [39] = system: Mus musculus; experiment: Anticonvulsant activity in albino CF1 mouse assessed as assessed as protection against 6 Hz psychomotor seizure at 75 mg/kg, ip after 0.25 hr by minimal clonic seizure test; type: functional; settings: route intraperitoneal; how it was run: as §3
SMILES,Time [1] [h],Activity [2],minimal effective dose [3] [mg/kg],Activity [4],Activity [5],MED [6] [mg/kg],Activity [7],TD50 [8] [mg/kg],Time [9] [h],Activity [10],minimal effective dose [11] [mg/kg],Ratio TD50/ED50 [12],Time [14] [h],ED50 [15] [mg/kg],Activity [16],Activity [17],ED50 [22] [mg/kg],Time [23] [h],Time [24] [h],Activity [27],other results
O=C1NC(=O)C(c2ccccc2)(c2ccccc2)N1 [PHENYTOIN],1,100%,30,inactive,inactive,100,25%,> 100,1,75%,30,>3.6,1,> 500,75%,75%,–,–,–,–,MED [13]: 100 mg/kg
O=C1CC(c2ccccc2)C(=O)N1CN1CCN(c2ncccn2)CC1 (racemic),–,inactive,–,inactive,inactive,–,inactive,–,–,inactive,–,–,–,–,inactive,inactive,103,1,1,Non-toxic,Activity [18]: 50%; Activity [19]: Non-toxic; Activity [20]: inactive; Activity [21]: 50%; Activity [25]: 50%; Activity [26]: 0%; Activity [28]: inactive; Activity [29]: 75%
O=C1CC(c2ccccc2Cl)C(=O)N1CN1CCC(Cc2ccccc2)CC1 (racemic),1,75%,100,inactive,–,300,25%,> 500,1,25%,300,>13.28,1,107,75%,inactive,84.6,0.5,0.5,Non-toxic,Activity [30]: 75%; Ratio TD50/ED50 [31]: >4.68; MED [32]: 100 mg/kg; Ratio TD50/ED50 [33]: 3.26; Activity [34]: 0%; TD50 [35]: 275 mg/kg; Activity [36]: 0%; ED50 [37]: 37.6 mg/kg; Activity [38]: 25%; Activity [39]: 0%
CCCC(CCC)C(=O)O [VALPROIC ACID],1,–,–,–,–,–,–,–,1,–,–,–,1,646,–,–,–,–,–,–,–
